Data reported in ChEMBL document CHEMBL1156530, “Novel conantokins from Conus parius venom are specific antagonists of N-methyl-D-aspartate receptors” (J Biol Chem, 2007).
Activity calls are given as the source filed them. The calls are words filed in the database; no cut-off is given here. Non-standard residues stand in square brackets, D forms with d. Residues, ends and D or L forms follow the SMILES beside them. Gla = N[C@@H](CC(C(=O)O)C(=O)O)C(=O)O; Hyp = O=C(O)[C@@H]1C[C@@H](O)CN1

Columns and labels:
[1] = molecular target: Glutamate receptor ionotropic, NMDA 2D (Rattus norvegicus, UniProt P35439+Q62645); experiment: Inhibition of rat NMDA NR2D receptor expressed in xenopus oocytes coexpressing NMDA NR13b assessed as effect on glycine-induced current response at -70 mV by voltage clamp method; type: cell-based, Oocyte
Method in brief: (§1)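 Xenopus oocytes expressing rat NR1-3b with one NR2 subunit (A–D), voltage-clamped at -70 mV. Perfusion was Mg2+-free ND96 (pH 7.2–7.5) with 0.1 mg/ml BSA. Peptide was applied in a static bath for 5–10 min; the agonist-evoked current was then expressed as % of the pre-peptide current. IC50s were taken from concentration-response curves, n ≥ 3 per point.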

Rattus norvegicus [2] = species: Rattus norvegicus; experiment: Selectivity ratio, IC50 for rat NMDA NR2D receptor to IC50 for rat NMDA NR2B receptor
Method in brief: (§2)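 Ratios of IC50s taken from oocyte concentration-response curves for rat NR1-3b co-expressed with NR2A, NR2B or NR2D, recorded at -70 mV in Mg2+-free ND96 with 5–10-min static-bath peptide application, n ≥ 3 per point.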

Mus musculus [3] = experiment: Induction of sleep in intracranially dosed 10-day old Swiss-Webster mouse assessed as average onset of deep sleep at 5 nmol; type: functional
Method in brief: (§3)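 Intracranial injection of synthetic peptide (0.5, 1 or 5 nmol) in 20 μl normal saline into 10-day-old Swiss-Webster mice, 2–6 per dose. Con-G served as positive control and saline as negative control. Deep-sleep onset was the time at which a mouse no longer tried to right itself after being rolled onto its back; onset times were averaged.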

Mus musculus [4] = experiment: Induction of sleep in intracranially dosed 10-day old Swiss-Webster mouse assessed as average onset of deep sleep at 1 nmol; type: functional; method in brief: as §3
Mus musculus [5] = experiment: Induction of sleep in intracranially dosed 10-day old Swiss-Webster mouse assessed as average onset of deep sleep at 0.5 nmol; type: functional; method in brief: as §3
[6] = molecular target: Glutamate receptor ionotropic, NMDA 2B (Rattus norvegicus) (UniProt Q00960); experiment: Inhibition of rat NMDA NR2B receptor expressed in xenopus oocytes coexpressing NMDA NR13b assessed as effect on glycine-induced current response at 1 uM at -70 mV by voltage clamp method; type: cell-based; conditions: Oocyte
Method in brief: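 Oocytes expressing rat NR1-3b/NR2B, voltage-clamped at -70 mV in Mg2+-free ND96 with 0.1 mg/ml BSA. Baseline currents were recorded, followed by a 10-min static-bath buffer control. Then 1 μM peptide was applied in a static bath for 10 min, and the next agonist-evoked current was expressed as % of the pre-peptide amplitude.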

[7] = molecular target: Glutamate receptor ionotropic, NMDA 2A (Rattus norvegicus, UniProt P35439+Q00959); experiment: Inhibition of rat NMDA NR2A receptor expressed in xenopus oocytes coexpressing NMDA NR13b assessed as effect on glycine-induced current response at -70 mV by voltage clamp method; type: cell-based, Oocyte; method in brief: as §1
[8] = molecular target: Glutamate receptor ionotropic, NMDA 2B (Rattus norvegicus, UniProt P35439+Q00960); experiment: Inhibition of rat NMDA NR2B receptor expressed in xenopus oocytes coexpressing NMDA NR13b assessed as effect on glycine-induced current response at -70 mV by voltage clamp method; type: cell-based, Oocyte; method in brief: as §1
[9] = molecular target: Glutamate receptor ionotropic, NMDA 2C (Rattus norvegicus, UniProt P35439+Q00961); experiment: Inhibition of rat NMDA NR2C receptor expressed in xenopus oocytes coexpressing NMDA NR13b assessed as effect on glycine-induced current response at -70 mV by voltage clamp method; type: cell-based, Oocyte; method in brief: as §1
Rattus norvegicus [10] = species: Rattus norvegicus; experiment: Selectivity ratio, IC50 for rat NMDA NR2A receptor to IC50 for rat NMDA NR2D receptor; method in brief: as §2
Mus musculus [11] = experiment: Induction of hyperactivity intracranially dosed 24-day old Swiss-Webster mouse; type: functional, organism-based
Method in brief: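 Intracranial injection of 2 nmol peptide in 20 μl normal saline (29-gauge needle) into 24-day-old mice (12.2–12.8 g). An equal volume of saline served as negative control. Mice were watched in cages for hyperactivity: continuous walking, excessive grooming and climbing of the cage wall.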

Chain of Glutamate receptor ionotropic, NMDA 2B (Q00960 whole entry, one chain of several): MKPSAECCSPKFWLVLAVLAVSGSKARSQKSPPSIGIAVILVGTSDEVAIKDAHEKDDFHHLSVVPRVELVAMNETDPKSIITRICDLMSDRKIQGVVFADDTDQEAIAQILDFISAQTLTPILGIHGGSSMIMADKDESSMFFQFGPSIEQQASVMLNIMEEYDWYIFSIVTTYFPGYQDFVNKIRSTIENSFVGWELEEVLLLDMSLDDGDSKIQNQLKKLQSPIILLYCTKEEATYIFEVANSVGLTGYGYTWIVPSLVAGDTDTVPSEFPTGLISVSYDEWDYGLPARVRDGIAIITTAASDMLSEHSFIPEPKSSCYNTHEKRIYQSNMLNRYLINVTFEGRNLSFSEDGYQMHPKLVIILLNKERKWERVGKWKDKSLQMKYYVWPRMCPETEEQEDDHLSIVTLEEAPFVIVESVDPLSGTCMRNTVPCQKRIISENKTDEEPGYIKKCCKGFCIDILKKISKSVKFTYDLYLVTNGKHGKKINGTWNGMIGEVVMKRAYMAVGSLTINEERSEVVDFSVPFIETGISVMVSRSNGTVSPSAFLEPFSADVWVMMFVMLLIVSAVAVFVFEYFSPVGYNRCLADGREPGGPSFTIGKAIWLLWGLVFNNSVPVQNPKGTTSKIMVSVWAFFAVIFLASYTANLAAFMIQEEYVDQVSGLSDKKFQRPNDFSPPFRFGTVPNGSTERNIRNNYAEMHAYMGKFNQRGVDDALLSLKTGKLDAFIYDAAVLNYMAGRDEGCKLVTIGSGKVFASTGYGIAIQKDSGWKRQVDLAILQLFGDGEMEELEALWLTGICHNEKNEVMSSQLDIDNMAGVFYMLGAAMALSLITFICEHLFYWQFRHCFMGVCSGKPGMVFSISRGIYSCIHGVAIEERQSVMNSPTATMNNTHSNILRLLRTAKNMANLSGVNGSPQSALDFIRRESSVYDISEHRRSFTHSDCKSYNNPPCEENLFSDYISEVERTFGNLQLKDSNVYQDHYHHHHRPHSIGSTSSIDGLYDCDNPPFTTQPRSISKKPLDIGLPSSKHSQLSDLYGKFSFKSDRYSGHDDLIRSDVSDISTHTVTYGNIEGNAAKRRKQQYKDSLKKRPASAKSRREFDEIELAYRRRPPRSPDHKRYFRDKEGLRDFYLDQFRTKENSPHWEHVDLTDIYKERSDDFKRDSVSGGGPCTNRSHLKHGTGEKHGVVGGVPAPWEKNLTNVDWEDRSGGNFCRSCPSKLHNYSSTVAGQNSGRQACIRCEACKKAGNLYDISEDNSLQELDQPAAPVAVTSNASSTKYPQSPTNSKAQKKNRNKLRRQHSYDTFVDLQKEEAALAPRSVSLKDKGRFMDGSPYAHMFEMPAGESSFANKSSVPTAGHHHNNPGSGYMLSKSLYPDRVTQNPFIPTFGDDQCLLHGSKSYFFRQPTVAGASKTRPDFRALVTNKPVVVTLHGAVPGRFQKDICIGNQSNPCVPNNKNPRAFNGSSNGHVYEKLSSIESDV
Chain of Glutamate receptor ionotropic, NMDA 2D (Q62645 whole entry, the tested form may be a part, one chain of several): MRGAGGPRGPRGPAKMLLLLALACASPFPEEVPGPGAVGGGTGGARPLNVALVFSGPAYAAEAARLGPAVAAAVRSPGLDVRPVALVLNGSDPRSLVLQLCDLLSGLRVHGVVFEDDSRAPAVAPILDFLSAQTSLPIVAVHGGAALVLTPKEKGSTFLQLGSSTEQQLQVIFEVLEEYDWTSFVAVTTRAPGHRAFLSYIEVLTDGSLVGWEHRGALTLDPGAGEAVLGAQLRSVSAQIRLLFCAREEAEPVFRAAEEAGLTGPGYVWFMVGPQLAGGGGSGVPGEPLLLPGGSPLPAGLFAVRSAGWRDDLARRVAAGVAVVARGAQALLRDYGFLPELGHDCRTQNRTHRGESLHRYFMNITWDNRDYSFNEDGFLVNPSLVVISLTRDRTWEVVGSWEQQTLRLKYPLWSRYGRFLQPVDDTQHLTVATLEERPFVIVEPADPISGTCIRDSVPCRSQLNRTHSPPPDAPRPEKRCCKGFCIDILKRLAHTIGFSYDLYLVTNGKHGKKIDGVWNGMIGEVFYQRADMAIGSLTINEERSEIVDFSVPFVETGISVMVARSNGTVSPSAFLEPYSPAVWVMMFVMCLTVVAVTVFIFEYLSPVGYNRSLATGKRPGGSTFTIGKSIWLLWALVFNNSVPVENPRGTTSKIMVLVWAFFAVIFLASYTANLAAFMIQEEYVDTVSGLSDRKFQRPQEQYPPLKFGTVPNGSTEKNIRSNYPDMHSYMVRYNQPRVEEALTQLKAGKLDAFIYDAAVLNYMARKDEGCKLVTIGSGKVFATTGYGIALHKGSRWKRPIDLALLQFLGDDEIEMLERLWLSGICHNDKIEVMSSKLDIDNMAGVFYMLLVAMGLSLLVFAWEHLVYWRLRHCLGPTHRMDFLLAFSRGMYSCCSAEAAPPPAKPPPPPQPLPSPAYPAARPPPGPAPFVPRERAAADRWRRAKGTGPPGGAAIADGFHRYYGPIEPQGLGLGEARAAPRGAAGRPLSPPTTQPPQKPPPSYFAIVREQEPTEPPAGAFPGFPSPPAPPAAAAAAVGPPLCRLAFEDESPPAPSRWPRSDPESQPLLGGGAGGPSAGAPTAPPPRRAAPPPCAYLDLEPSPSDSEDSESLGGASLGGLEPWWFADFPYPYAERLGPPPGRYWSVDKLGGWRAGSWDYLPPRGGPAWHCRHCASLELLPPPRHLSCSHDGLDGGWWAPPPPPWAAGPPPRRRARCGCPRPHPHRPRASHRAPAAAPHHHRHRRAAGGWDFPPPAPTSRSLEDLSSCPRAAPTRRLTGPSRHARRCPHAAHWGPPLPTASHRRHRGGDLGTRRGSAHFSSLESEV
Chain of Glutamate receptor ionotropic, NMDA 2C (Q00961 whole entry, one chain of several): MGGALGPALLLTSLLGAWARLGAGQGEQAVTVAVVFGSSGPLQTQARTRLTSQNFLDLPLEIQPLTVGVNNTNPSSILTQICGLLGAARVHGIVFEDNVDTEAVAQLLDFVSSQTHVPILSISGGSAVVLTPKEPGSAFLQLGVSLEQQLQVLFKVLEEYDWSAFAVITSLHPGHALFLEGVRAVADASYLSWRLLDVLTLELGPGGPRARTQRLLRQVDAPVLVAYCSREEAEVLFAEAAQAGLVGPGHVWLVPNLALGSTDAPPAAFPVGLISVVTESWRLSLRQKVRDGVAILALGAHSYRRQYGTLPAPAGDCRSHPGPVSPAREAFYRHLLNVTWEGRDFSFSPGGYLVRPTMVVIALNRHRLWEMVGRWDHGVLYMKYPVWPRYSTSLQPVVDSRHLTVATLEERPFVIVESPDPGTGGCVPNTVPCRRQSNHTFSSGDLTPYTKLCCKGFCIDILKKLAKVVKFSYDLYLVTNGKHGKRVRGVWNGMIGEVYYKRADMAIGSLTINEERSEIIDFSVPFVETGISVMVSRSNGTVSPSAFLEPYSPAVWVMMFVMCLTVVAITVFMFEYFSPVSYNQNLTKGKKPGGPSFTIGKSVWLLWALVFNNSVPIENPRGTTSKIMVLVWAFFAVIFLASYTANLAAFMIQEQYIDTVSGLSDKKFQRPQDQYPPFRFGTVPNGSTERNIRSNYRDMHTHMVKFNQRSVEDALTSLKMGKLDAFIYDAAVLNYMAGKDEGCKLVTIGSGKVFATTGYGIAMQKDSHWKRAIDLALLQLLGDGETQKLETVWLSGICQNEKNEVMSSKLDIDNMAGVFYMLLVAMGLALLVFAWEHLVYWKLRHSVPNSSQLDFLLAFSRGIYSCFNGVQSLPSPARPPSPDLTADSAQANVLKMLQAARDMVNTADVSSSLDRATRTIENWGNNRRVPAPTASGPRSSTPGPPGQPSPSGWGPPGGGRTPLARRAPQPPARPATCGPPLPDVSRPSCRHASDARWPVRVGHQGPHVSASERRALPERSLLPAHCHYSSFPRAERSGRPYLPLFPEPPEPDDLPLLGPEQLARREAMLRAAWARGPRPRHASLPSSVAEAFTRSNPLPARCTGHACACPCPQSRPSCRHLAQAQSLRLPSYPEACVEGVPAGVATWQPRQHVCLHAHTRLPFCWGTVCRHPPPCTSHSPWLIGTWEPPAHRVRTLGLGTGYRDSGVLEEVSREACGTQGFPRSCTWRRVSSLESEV

Compound	IC50 [1] [nM]	Ratio IC50 (Rattus norvegicus [2])	Activity (Mus musculus [3]) [min]	Activity (Mus musculus [4]) [min]	Activity (Mus musculus [5]) [min]	Activity [6]	IC50 [7] [µM]	IC50 [8] [nM]	IC50 [9] [µM]	Ratio IC50 (Rattus norvegicus [10])	Activity (Mus musculus [11])
CC[C@H](C)[C@H](NC(=O)[C@H](CCCCN)NC(=O)CNC(=O)[C@H](Cc1cnc[nH]1)NC(=O)[C@@H](NC(=O)[C@H](CC(C)C)NC(=O)[C@H](CCC(N)=O)NC(=O)[C@H](Cc1ccc(O)cc1)NC(=O)[C@H](CC(C(=O)O)C(=O)O)NC(=O)[C@H](CCCNC(=N)N)NC(=O)[C@@H](NC(=O)CNC(=O)[C@H](CC(C(=O)O)C(=O)O)NC(=O)[C@H](C)NC(=O)[C@H](Cc1ccc(O)cc1)NC(=O)[C@H](CC(C(=O)O)C(=O)O)NC(=O)[C@H](CC(=O)O)NC(=O)[C@H](CCC(=O)O)NC(=O)CN)[C@@H](C)CC)[C@@H](C)CC)C(=O)O (H-GED[Gla]YA[Gla]GIR[Gla]YQLIHGKI-OH)	1000	5	9	12.2	18	Active	> 10	200	≥ 10	> 10	Active
CC[C@H](C)[C@H](NC(=O)[C@H](CCCCN)NC(=O)CNC(=O)[C@H](Cc1ccc(O)cc1)NC(=O)[C@H](CCCCN)NC(=O)[C@H](CC(C)C)NC(=O)[C@H](CCC(N)=O)NC(=O)[C@H](Cc1ccc(O)cc1)NC(=O)[C@H](CC(C(=O)O)C(=O)O)NC(=O)[C@H](CCCNC(=N)N)NC(=O)[C@@H](NC(=O)[C@H](C)NC(=O)[C@H](CC(C(=O)O)C(=O)O)NC(=O)[C@H](C)NC(=O)[C@H](Cc1ccc(O)cc1)NC(=O)[C@H](CC(C(=O)O)C(=O)O)NC(=O)[C@@H]1C[C@@H](O)CN1C(=O)[C@H](CCC(=O)O)NC(=O)[C@@H](N)CC(=O)O)[C@@H](C)CC)C(=O)O (H-DE[Hyp][Gla]YA[Gla]AIR[Gla]YQLKYGKI-OH)	–	2	9.7	14	17.5	–	–	–	–	> 10	Active
CC(C)C[C@H](NC(=O)CNC(=O)[C@H](CC(C(=O)O)C(=O)O)NC(=O)[C@H](C)NC(=O)[C@H](Cc1c[nH]c2ccccc12)NC(=O)[C@H](CCCCN)NC(=O)[C@H](C)NC(=O)[C@@H](NC(=O)[C@H](CC(C(=O)O)C(=O)O)NC(=O)[C@@H]1C[C@@H](O)CN1C(=O)[C@H](CCC(=O)O)NC(=O)CN)C(C)C)C(=O)N[C@@H](CCCNC(=N)N)C(=O)N[C@@H](CC(C(=O)O)C(=O)O)C(=O)N[C@@H](CCCCN)C(=O)N[C@@H](C)C(=O)N[C@@H](C)C(=O)N[C@@H](CO)C(=O)N[C@@H](CC(N)=O)C(N)=O (H-GE[Hyp][Gla]VAKWA[Gla]GLR[Gla]KAASN-NH2)	–	16	10.7	16.5	21	–	–	–	–	> 10	Active
CC[C@H](C)[C@H](NC(=O)[C@H](CCCCN)NC(=O)CNC(=O)[C@H](Cc1ccc(O)cc1)NC(=O)[C@H](CCCCN)NC(=O)[C@H](CC(C)C)NC(=O)[C@H](CCC(N)=O)NC(=O)[C@H](Cc1ccc(O)cc1)NC(=O)[C@H](CC(C(=O)O)C(=O)O)NC(=O)[C@H](CCCN=C(N)N)NC(=O)[C@@H](NC(=O)[C@H](C)NC(=O)[C@H](CC(C(=O)O)C(=O)O)NC(=O)[C@H](C)NC(=O)[C@H](Cc1ccc(O)cc1)NC(=O)[C@H](CC(C(=O)O)C(=O)O)NC(=O)[C@@H]1C[C@@H](O)CN1C(=O)[C@H](CCC(=O)O)NC(=O)[C@@H](N)CC(=O)O)[C@@H](C)CC)C(=O)O (H-DE[Hyp][Gla]YA[Gla]AIR[Gla]YQLKYGKI-OH)	1000	–	–	–	–	–	> 10	500	≥ 10	–	–
CC(C)C[C@H](NC(=O)CNC(=O)[C@H](CC(C(=O)O)C(=O)O)NC(=O)[C@H](C)NC(=O)[C@H](Cc1c[nH]c2ccccc12)NC(=O)[C@H](CCCCN)NC(=O)[C@H](C)NC(=O)[C@@H](NC(=O)[C@H](CC(C(=O)O)C(=O)O)NC(=O)[C@@H]1C[C@@H](O)CN1C(=O)[C@H](CCC(=O)O)NC(=O)CN)C(C)C)C(=O)N[C@@H](CCCN=C(N)N)C(=O)N[C@@H](CC(C(=O)O)C(=O)O)C(=O)N[C@@H](CCCCN)C(=O)N[C@@H](C)C(=O)N[C@@H](C)C(=O)N[C@@H](CO)C(=O)N[C@@H](CC(N)=O)C(N)=O (H-GE[Hyp][Gla]VAKWA[Gla]GLR[Gla]KAASN-NH2)	8000	–	–	–	–	–	> 10	500	≥ 10	–	–
CC[C@H](C)[C@H](NC(=O)[C@H](CC(N)=O)NC(=O)[C@H](CC(C(=O)O)C(=O)O)NC(=O)[C@H](CCCNC(=N)N)NC(=O)[C@H](C)NC(=O)[C@H](CC(C)C)NC(=O)[C@H](CC(C(=O)O)C(=O)O)NC(=O)[C@H](C)NC(=O)[C@H](C)NC(=O)[C@H](CCSC)NC(=O)[C@H](CCCCN)NC(=O)[C@H](C)NC(=O)[C@@H](NC(=O)[C@H](CC(C(=O)O)C(=O)O)NC(=O)[C@H](CC(C(=O)O)C(=O)O)NC(=O)[C@H](CCC(=O)O)NC(=O)CN)C(C)C)C(=O)N[C@@H](C)C(=O)N[C@@H](CCCCN)C(=O)NCC(=O)N[C@@H](CS)C(=O)N[C@@H](CCCCN)C(=O)N[C@H](C(=O)N[C@@H](CC(N)=O)C(=O)N[C@@H](CS)C(=O)N[C@@H](Cc1ccc(O)cc1)C(=O)N1CCC[C@H]1C(=O)O)C(C)C [CONANTOKIN-R]	> 10000	> 10	–	–	–	–	1	1000	7	< 0.1	–
